Measured values as given in ChEMBL document CHEMBL4334468, “Exploring Mitochondria-Mediated Intrinsic Apoptosis by New Phytochemical Entities: An Explicit Observation of Cytochrome c Dynamics on Lung and Melanoma Cancer Cells” (J Med Chem, 2019).
Activity calls are given as the source filed them. The calls are words filed in the database; no cut-off is given here.

How the values were obtained:
A-375 [1] = test: Cytotoxicity in human A375 cells assessed as reduction in cell viability incubated for 48 hrs by MTT assay; type: functional, cell-based; conditions: Homo sapiens, A-375, 48 h; read-out: IC50
Outline: (§1)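 MTT viability assay on A375 melanoma, A549 lung adenocarcinoma and WI-38 normal lung fibroblast cells after 24 and 48 h treatment. IC50 values are in µM, expressed as mean ± SD.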

A549 [2] = test: Induction of morphological changes in human A549 cells at 20 uM by phase contrast microscopy; type: functional, cell-based
A-375 [3] = test: Induction of apoptosis in human A375 cells assessed as cytochrome-c release after 6 to 8 hrs by Raman spectral imaging analysis; type: functional, cell-based
A549 [4] = test: Antimetastatic activity in human A549 cells assessed as reduction in cell invasion at 10 nM by crystal violet staining based transwell chamber assay; type: functional
Outline: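 Invasion was measured in a transwell chamber, with cells moving across Matrigel toward the lower chamber. Invaded cells were imaged and quantified against untreated control.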

A-375 [5] = test: Induction of apoptosis in human A375 cells assessed as increase in caspase-3 levels at 1 uM incubated for 12 hrs by spectrofluorometry; type: functional, cell-based
A549 [6] = test: Induction of DNA damage in human A549 cells by SERS spectral analysis; type: functional, cell-based
A-375 [7] = test: Inhibition of mitochondrial membrane potential in human A375 cells at 1 uM by TMRE staining based assay; type: functional, cell-based
A-375 [8] = test: Induction of DNA damage in human A375 cells after 4 hrs by Raman spectral imaging analysis; type: functional, cell-based
A-375 [9] = test: Induction of apoptosis in human A375 cells assessed as increase in caspase-9 levels at 1 uM incubated for 12 hrs by spectrofluorometry; type: functional, cell-based
A-375 [10] = test: Induction of morphological changes in human A375 cells assessed as induction of membrane breakage, blebbing and leakage of intracellular components at 1 uM by atomic force microscopy; type: functional, cell-based
A549 [11] = test: Induction of apoptosis in human A549 cells assessed as cytochrome-c release after 4 to 12 hrs by spectrophotometry; type: functional, cell-based
A-375 [12] = test: Inhibition of colony formation in human A375 cells at 1 nM by crystal violet staining based assay; type: functional, cell-based
A549 [13] = test: Induction of intracellular ROS generation in human A549 cells at 1 uM by DCFDA dye based fluorescence assay relative to control; type: functional
Outline: (§2)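 Intracellular ROS in A549 cells was measured with the DCFDA probe over 1-100 µM, with paclitaxel as positive control. Readout is fold change in fluorescence intensity relative to untreated control.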

A-375 [14] = test: Suppression of cell number in human A375 cells at 20 uM by phase contrast microscopy; type: functional, cell-based
A549 [15] = test: Induction of apoptosis in human A549 cells assessed as late apoptotic cells level at 1 uM incubated for 24 hrs by FITC-Annexin V staining based assay (reference value: 0.02%); type: functional
A549 [16] = test: Induction of apoptosis in human A549 cells assessed as cytochrome-c release after 3 to 4 hrs by Raman spectral imaging analysis; type: functional, cell-based
A549 [17] = test: Induction of apoptosis related protein expression in human A549 cells assessed as increase in Bim expression at 20 uM incubated for 12 hrs by apoptosis antibody array; type: functional, cell-based
A-375 [18] = test: Cytotoxicity in human A375 cells assessed as reduction in cell proliferation at 0.001 to 100 uM incubated for 24 to 48 hrs by BrdU incorporation assay; type: functional, cell-based
Outline: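 BrdU incorporation assay read colorimetrically. Absorbance of the developed colour is proportional to the BrdU incorporated into cells, taken as a measure of proliferation.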

[19] = Antioxidant activity at 1 to 1000 ug/ml incubated for 90 mins by FRAP assay; type: functional
A549 [20] = test: Induction of morphological changes in human A549 cells assessed as induction of membrane breakage, blebbing and leakage of intracellular components at 1 uM by atomic force microscopy; type: functional, cell-based
A-375 [21] = test: Induction of DNA fragmentation in human A375 cells after 3 hrs by chemometec-DNA fragmentation assay relative to control; type: functional, cell-based
A549 [22] = test: Induction of apoptosis related protein expression in human A549 cells assessed as increase in TNFalpha/beta expression at 20 uM incubated for 12 hrs by apoptosis antibody array; type: functional, cell-based
A549 [23] = test: Induction of apoptosis in human A549 cells at 1 uM by APOP assay; type: functional, cell-based
Outline: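 APOPercentage dye uptake in treated A549 cells, which stain purple-red in early apoptosis when phosphatidylserine is translocated. Accumulated dye was then quantified against unstained untreated controls.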

A549 [24] = test: Induction of cell cycle arrest in human A549 cells assessed as accumulation at S phase at 10 nM by propodium iodide staining based flow cytometric analysis (reference value: 25%); type: functional
Outline: (§3)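 DNA was stained with propidium iodide and analysed by flow cytometry. Histograms give the fraction of cells in G0/G1, S and G2/M phases.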

A549 [25] = test: Induction of intracellular ROS generation in human A549 cells by DCFDA dye based fluorescence assay relative to control; type: functional, cell-based; outline: as §2
A-375 [26] = test: Antimetastatic activity in human A375 assessed as inhibition of cell migration rate at 1 nM incubated up to 24 hrs by scratch wound healing assay; type: functional, cell-based
Outline: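 Scratch wound healing assay. The cell-free zone was followed over time up to 24 h, with untreated control wells as reference. Closure was quantified as migration rate.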

A549 [27] = test: Cytotoxicity in human A549 cells assessed as reduction in cell viability incubated for 48 hrs by MTT assay; type: functional, cell-based; conditions: Homo sapiens, A549, 48 h; read-out: IC50; outline: as §1
A549 [28] = test: Induction of apoptosis in human A549 cells assessed as increase in caspase-9 levels at 1 uM incubated for 12 hrs by spectrofluorometry; type: functional, cell-based
A-375 [29] = test: Induction of cell cycle arrest in human A375 cells assessed as accumulation at S phase at 10 nM by propodium iodide staining based flow cytometric analysis; type: functional; outline: as §3
A549 [30] = test: Induction of apoptosis related protein expression in human A549 cells assessed as increase in HSP60 expression at 20 uM incubated for 12 hrs by apoptosis antibody array; type: functional, cell-based
A549 [31] = test: Induction of apoptosis related protein expression in human A549 cells assessed as increase in p21 expression at 20 uM incubated for 12 hrs by apoptosis antibody array; type: functional, cell-based
A549 [32] = test: Induction of apoptosis related protein expression in human A549 cells assessed as increase in p53 expression at 20 uM incubated for 12 hrs by apoptosis antibody array; type: functional, cell-based
A-375 [33] = test: Induction of apoptosis in human A375 cells at 1 uM by APOP assay; type: functional, cell-based
A-375 [34] = test: Induction of cell cycle arrest in human A375 cells assessed as accumulation at G2/M phase at 10 nM by propodium iodide staining based flow cytometric analysis; type: functional; outline: as §3
A-375 [35] = test: Induction of DNA damage in human A375 cells by SERS spectral analysis; type: functional, cell-based
A549 [36] = test: Induction of DNA fragmentation in human A549 cells after 3 hrs by chemometec-DNA fragmentation assay relative to control; type: functional
A549 [37] = test: Induction of cell cycle arrest in human A549 cells assessed as accumulation at G0/G1 phase at 10 nM by propodium iodide staining based flow cytometric analysis (reference value: 68%); type: functional; outline: as §3
A-375 [38] = test: Antimetastatic activity in human A375 cells assessed as reduction in cell migration at 10 nM by crystal violet staining based transwell chamber assay; type: functional
Outline: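 Transwell chamber migration assay. Cells migrating to the lower side were imaged and quantified against untreated control.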

Structure (SMILES): COc1cc(C2Oc3cc(-c4cc(=O)c5c(O)cc(O)cc5o4)ccc3OC2/C=C2\C(=O)ON=C2c2ccc(Cl)cc2)ccc1O (stereo not drawn)
- IC50 (A-375 [1]): 0.94 µM
- Activity (A549 [2]): Active
- Activity (A-375 [3]): Active
- Activity (A549 [4]): Active
- Activity (A-375 [5]): Active
- Activity (A549 [6]): Active
- inhibition (A-375 [7]): Active
- Activity (A-375 [8]): Active
- Activity (A-375 [9]): Active
- Activity (A-375 [10]): Active
- Activity (A549 [11]): Active
- inhibition (A-375 [12]): Active
- fold change (FC) (A549 [13]): >3
- Activity (A-375 [14]): Active
- Activity (A549 [15]): 38%
- Activity (A549 [16]): Active
- Activity (A549 [17]): Active
- Activity (A-375 [18]): Active
- Activity [19]: inactive
- Activity (A549 [20]): Active
- Activity (A-375 [21]): Active
- Activity (A549 [22]): Active
- Activity (A549 [23]): Active
- Activity (A549 [24]): 40%
- Activity (A549 [25]): Dose-dependent effect
- Activity (A-375 [26]): Active
- IC50 (A549 [27]): 1.2 µM
- Activity (A549 [28]): Active
- Activity (A-375 [29]): Active
- Activity (A549 [30]): Active
- Activity (A549 [31]): Active
- Activity (A549 [32]): Active
- Activity (A-375 [33]): Active
- Activity (A-375 [34]): Active
- Activity (A-375 [35]): Active
- Activity (A549 [36]): 14.5%
- Activity (A549 [37]): 31%
- Activity (A-375 [38]): Active
